Data published in ChEMBL document CHEMBL5346918, “Design, synthesis and biological evaluation of Nucleosidic CD99 inhibitors that selectively reduce Ewing sarcoma viability” (Eur J Med Chem, 2023).
Active and inactive are the calls of the source. No cut-off for these calls is given here.

Key:
[1] = Cytotoxicity against human A4573 cells assessed as reduction in cell viability incubated for 48 hrs by CellTiter-Blue reagent based […] assay; assay type: functional; conditions: A4573, 48 h
Method in brief: (§1)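 Cells seeded and grown to 60–80% confluency (usually 18–24 h), then treated 48 h with a range of concentrations prepared in each line's medium. CellTiter-Blue reagent added at the end of treatment and incubated 3–5 h at 37 °C, 5% CO₂. Fluorescence read at 560 nm excitation and 590 nm emission. IC50 from nonlinear regression, log(inhibitor) vs. normalized response.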

[2] = biological target: T1, CD99 antigen (Homo sapiens, UniProt P14209); test: Binding affinity to N-terminal biotin-tagged recombinant human CD99 extracellular domain (23 to 122 residues) expressed in Escherichia coli BL21(DE3) by surface plasmon resonance analysis
T1 sequence (P14209 whole entry): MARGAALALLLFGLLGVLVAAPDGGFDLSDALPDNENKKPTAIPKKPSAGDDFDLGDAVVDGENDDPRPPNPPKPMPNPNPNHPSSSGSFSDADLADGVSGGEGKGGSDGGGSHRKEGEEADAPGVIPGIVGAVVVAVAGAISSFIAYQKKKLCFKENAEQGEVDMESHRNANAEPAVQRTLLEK
Method in brief: (§2)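 Bacterially expressed recombinant CD99 extracellular domain amine-coupled to CM5 chip (10 mM sodium acetate pH 4.0, ~3500 RU). Analytes injected at various concentrations in PBS-P pH 7.4 + 1% DMSO at 50 μL/min. Contact time 60 s, dissociation 300 s, regeneration with 15 s H3PO4 pulse. Duplicate injections; sensorgrams fitted to 1:1 kinetic model.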

[3] = Cytotoxicity against human COG-E-352 cells assessed as reduction in cell viability incubated for 48 hrs by CellTiter-Blue reagent based […] assay; assay type: functional; conditions: COG-E-352, 48 h
Method in brief: (§3)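 Cells grown in their own media at 37 °C, 5% CO2, mycoplasma-tested. At 60–80% confluency, treated 48 h with a range of concentrations made in medium. CellTiter-Blue added for 3–5 h at 37 °C, fluorescence read at ex 560/em 590 nm. IC50 from nonlinear regression (log(inhibitor) vs normalized response); mean ± SD of duplicate or triplicate determinations.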

[4] = test system: HeLa; test: Cytotoxicity against human HeLa cells assessed as reduction in cell viability incubated for 48 hrs by CellTiter-Blue reagent based […] assay; assay type: functional; method in brief: as §3
[5] = Cytotoxicity against human MG-63.3 cells assessed as reduction in cell viability incubated for 48 hrs by CellTiter-Blue reagent based […] assay; assay type: functional; conditions: MG-63.3, 48 h; method in brief: as §3
[6] = test system: 143B; test: Cytotoxicity against human 143B cells assessed as reduction in cell viability incubated for 48 hrs by CellTiter-Blue reagent based […] assay; assay type: functional; method in brief: as §3
[7] = test system: RD; test: Cytotoxicity against human RD cells assessed as reduction in cell viability incubated for 48 hrs by CellTiter-Blue reagent based […] assay; assay type: functional; method in brief: as §3
[8] = test system: HOS; test: Cytotoxicity against human HOS cells assessed as reduction in cell viability incubated for 48 hrs by CellTiter-Blue reagent based […]; assay type: functional; method in brief: as §3
[9] = test system: SJRH30; test: Cytotoxicity against human Rh30 cells assessed as reduction in cell viability incubated for 48 hrs by CellTiter-Blue reagent based […] assay; assay type: functional; conditions: SJRH30, 48 h
[10] = Cytotoxicity against human SK-ES cells assessed as reduction in cell viability incubated for 48 hrs by CellTiter-Blue reagent based […] assay; assay type: functional; method in brief: as §3
[11] = test system: PC-3; test: Cytotoxicity against human PC-3 cells assessed as reduction in cell viability incubated for 48 hrs by CellTiter-Blue reagent based […] assay; assay type: functional; conditions: PC-3, 48 h; method in brief: as §3
[12] = test system: U2OS; test: Cytotoxicity against human U2OS cells assessed as reduction in cell viability incubated for 48 hrs by CellTiter-Blue reagent based […] assay; assay type: functional; method in brief: as §1
[13] = test system: TC-32; test: Induction of apoptosis in human TC-32 cells assessed as caspase-3 cleavage at 10 to 40 uM incubated for 48 hrs by western blot analysis; assay type: functional, cell-based; conditions: dose 10-40 µM
Method in brief: (§4)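 Cells treated 48 h with three concentrations per agent (0.1, 0.2 or 0.4 μM for one; 10, 20 or 40 μM for another). Total cell lysates immunoblotted for PARP and caspase 3 and their cleaved products. Actin used as loading control and for normalization. ECL signal imaged on PVDF, bands quantified by densitometry.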

[14] = test system: U2OS; test: Induction of apoptosis in human U2OS cells assessed as PARP cleavage at 10 to 40 uM incubated for 48 hrs by western blot analysis; assay type: functional, cell-based; conditions: dose 10-40 µM; method in brief: as §4
[15] = test system: TC-32; test: Cytotoxicity against human TC-32 cells assessed as reduction in cell viability incubated for 48 hrs by CellTiter-Blue reagent based […] assay; assay type: functional; conditions: TC-32, 48 h; method in brief: as §1
[16] = test system: TC-32; test: Induction of apoptosis in human TC-32 cells assessed as PARP cleavage at 10 to 40 uM incubated for 48 hrs by western blot analysis; assay type: functional, cell-based; conditions: dose 10-40 µM; method in brief: as §4
[17] = Cytotoxicity against human TC71 cells assessed as reduction in cell viability incubated for 48 hrs by CellTiter-Blue reagent based […] assay; assay type: functional; conditions: TC-71, 48 h; method in brief: as §1
[18] = test system: TC-32; test: Induction of apoptosis in human TC-32 cells assessed as increase in hypodiploid subG1 population at 10 to 40 uM incubated for 48 hrs by propidium iodide staining based flow cytometry; assay type: functional, cell-based; conditions: dose 10-40 µM
Method in brief: (§5)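 Treatment same as the apoptosis blots (48 h; 0.1–0.4 μM or 10–40 μM). Adherent cells trypsinized and pooled with floating cells, then washed in PBS. Fixed in ice-cold 70% ethanol 1 h on ice, rehydrated, RNase A 100 μg/mL. Stained with propidium iodide at 50 μg/mL final for 1 h on ice. Sub-G1 fraction read by flow cytometry.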

[19] = Cytotoxicity against human STA-ET-7.2 cells assessed as reduction in cell viability incubated for 48 hrs by CellTiter-Blue reagent based […] assay; assay type: functional; conditions: STA-ET-7.2, 48 h
[20] = test system: TC-32; test: Inhibition of DNA synthesis in human TC-32 cells assessed as induction of DNA damage by measuring gammaH2AX phosphorylation at 20 to 80 uM incubated for 6 hrs by western blot analysis; assay type: toxicity, cell-based; conditions: tc-32, 6 h, dose 20-80 µM
Method in brief: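 TC-32 cells treated 6 h at 20, 40 or 80 μM. Total lysates immunoblotted for H2A.X and Ser139-phosphorylated γH2A.X. Actin used as loading control and for normalization. Bands quantified by densitometry.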

[21] = test system: U2OS; test: Induction of apoptosis in human U2OS cells assessed as caspase-3 cleavage at 10 to 40 uM incubated for 48 hrs by western blot analysis; assay type: functional, cell-based; conditions: dose 10-40 µM; method in brief: as §4
[22] = test system: U-87 MG; test: Cytotoxicity against human U-87 MG cells assessed as reduction in cell viability incubated for 48 hrs by CellTiter-Blue reagent based […] assay; assay type: functional, U-87MG ATCC; method in brief: as §3
[23] = Cytotoxicity against human HEK293 cells assessed as reduction in cell viability incubated for 48 hrs by CellTiter-Blue reagent based […] assay; assay type: toxicity; method in brief: as §3
[24] = biological target: T1, CD99 antigen; test: Binding affinity to N-terminal biotin-tagged recombinant human CD99 extracellular domain (23 to 122 residues) expressed in Escherichia coli BL21(DE3) assessed as dissociation rate constant by surface plasmon resonance analysis; method in brief: as §2
[25] = test system: U2OS; test: Induction of apoptosis in human U2OS cells assessed as increase in hypodiploid subG1 population at 10 to 40 uM incubated for 48 hrs by propidium iodide staining based flow cytometry; assay type: functional, cell-based; conditions: dose 10-40 µM; method in brief: as §5
[26] = Cytotoxicity against human MHH-ES cells assessed as reduction in cell viability incubated for 48 hrs by CellTiter-Blue reagent based […] assay; assay type: functional
[27] = test system: A 172; test: Cytotoxicity against human A-172 cells assessed as reduction in cell viability incubated for 48 hrs by CellTiter-Blue reagent based […] assay; assay type: functional; conditions: A 172, 48 h; method in brief: as §3
[28] = test system: SAOS-2; test: Cytotoxicity against human SAOS-2 cells assessed as reduction in cell viability incubated for 48 hrs by CellTiter-Blue reagent based […] assay; assay type: functional; conditions: SAOS-2, 48 h; method in brief: as §1
[29] = test system: A549; test: Cytotoxicity against human A549 cells assessed as reduction in cell viability incubated for 48 hrs by CellTiter-Blue reagent based […] assay; assay type: functional; conditions: A549, 48 h
[30] = biological target: T2, CD99 antigen (Homo sapiens) (UniProt P14209); test: Binding affinity to N-terminal biotin-tagged recombinant human CD99 extracellular domain (23 to 122 residues) expressed in Escherichia coli BL21(DE3) assessed as association rate constant by surface plasmon resonance analysis; method in brief: as §2
T2 sequence (whole entry): T1 sequence (P14209 whole entry)

[31] = test system: U2OS; test: Induction of apoptosis in human U2OS cells assessed as PARP cleavage at 4 to 16 uM incubated for 48 hrs by western blot analysis; assay type: functional, cell-based; conditions: dose 4-16 µM
Method in brief: (§6)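 U-2 OS cells treated 48 h at 4, 8 or 16 μM; total lysates immunoblotted for cleaved PARP and cleaved caspase 3, actin as loading and normalization control.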

[32] = test system: U2OS; test: Induction of apoptosis in human U2OS cells assessed as increase in hypodiploid subG1 population at 4 to 16 uM incubated for 48 hrs by propidium iodide staining based flow cytometry; assay type: functional, cell-based; conditions: dose 4-16 µM
Method in brief: (§7)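 Cells treated 48 h at 4, 8 or 16 μM, then adherent and floating cells pooled, fixed in ice-cold 70% ethanol 1 h, treated with RNase A 100 μg/mL, stained with propidium iodide 50 μg/mL for 1 h on ice. Sub-G1 fraction measured by flow cytometry.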

[33] = test system: TC-32; test: Induction of apoptosis in human TC-32 cells assessed as PARP cleavage at 4 to 16 uM incubated for 48 hrs by western blot analysis; assay type: functional, cell-based; conditions: dose 4-16 µM
Method in brief: (§8)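 TC-32 cells treated 48 h at 4, 8 or 16 μM; total lysates immunoblotted for cleaved PARP and cleaved caspase 3, actin as loading and normalization control; ECL imaging with densitometry.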

[34] = biological target: T2, CD99 antigen (Homo sapiens); test: Binding affinity to CD99 in human TC71 cells assessed as protein stabilization at 80 uM incubated for 30 mins and measured at 51 to 99 degC by CETSA analysis; assay type: cell-based
Method in brief: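 TC-71 cell lysate mixed with compound at 80 μM final, aliquots heated at various temperatures; thermally stable CD99 remaining in solution detected by western blot with anti-CD99 antibody and quantified by densitometry relative to untreated lysate.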

[35] = test system: TC-32; test: Induction of apoptosis in human TC-32 cells assessed as caspase-3 cleavage at 4 to 16 uM incubated for 48 hrs by western blot analysis; assay type: functional, cell-based; conditions: dose 4-16 µM; method in brief: as §8
[36] = test system: TC-32; test: Induction of apoptosis in human TC-32 cells assessed as increase in hypodiploid subG1 population at 4 to 16 uM incubated for 48 hrs by propidium iodide staining based flow cytometry; assay type: functional, cell-based; conditions: dose 4-16 µM; method in brief: as §7
[37] = test system: U2OS; test: Induction of apoptosis in human U2OS cells assessed as caspase-3 cleavage at 4 to 16 uM incubated for 48 hrs by western blot analysis; assay type: functional, cell-based; conditions: dose 4-16 µM; method in brief: as §6

SMILES	IC50 [1]	Kd [2]	IC50 [3]	IC50 [4]	IC50 [5]	IC50 [6]	IC50 [7]	IC50 [8]	IC50 [9]	IC50 [10]	IC50 [11]	IC50 [12]	IC50 [15]	IC50 [17]	IC50 [19]	IC50 [22]	IC50 at 48 h [23]	Kd [24]	IC50 [26]	IC50 [27]	further results
Nc1nc(-c2cccnc2)nc2c1ncn2[C@@H]1O[C@H](CO)[C@@H](O)[C@@H]1F	45.1 µM	1.8 µM	60 µM	> 400 µM	> 368 µM	> 368 µM	> 400 µM	> 400 µM	> 368 µM	60 µM	> 400 µM	≥ 400 µM	58.7 µM	19.9 µM	60 µM	> 400 µM	> 368 µM	598.2 10^-6/s	60 µM	> 400 µM	Activity [13]: Active; Activity [14]: inactive; Activity [16]: Active; Activity [18]: Active; Activity [20]: Non-Toxic; Activity [21]: inactive; Activity [25]: inactive; IC50 [28]: ≥ 400 µM; IC50 [29]: > 400 µM; Ka [30]: 335 M⁻¹ s⁻¹
Nc1nc(Cl)nc2c1ncn2[C@@H]1O[C@H](COC(C(=O)O)C(=O)O)[C@@H](O)[C@@H]1F	27 µM	1.5 µM	27 µM	> 400 µM	> 341 µM	> 341 µM	> 400 µM	> 400 µM	> 341 µM	27 µM	> 400 µM	≥ 400 µM	27 µM	5.17 µM	27 µM	> 400 µM	> 341 µM	2467 10^-6/s	27 µM	> 341 µM	Activity [31]: inactive; Activity [32]: inactive; Activity [33]: Active; Activity [34]: Active; Activity [35]: Active; IC50 [28]: ≥ 400 µM; IC50 [29]: > 400 µM; Activity [36]: Active; Ka [30]: 1700 M⁻¹ s⁻¹; Activity [37]: inactive
